ChEMBL document CHEMBL1926577, “Novel 1,3,4-heterodiazole analogues: synthesis and in-vitro antitumor activity” (2012)

Assays:
Assay type in all cases: functional
BT-549 = assay: Growth inhibition of human BT549 cells at 10 uM after 48 hrs by coulter counter method; settings: BT-549, 48 h, read-out: GI
How it was run: (§1)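 NCI 60-cell-line panel, single dose. Compound dissolved first in DMSO, then diluted in phosphate-buffered saline so that every final dilution held under 1% DMSO. Duplicate wells received cells at 6 × 10⁴ cells/ml. Controls held PBS/DMSO at the same dilution. Plates were incubated 48 h at 37 °C under 5% CO₂. Cells were then diluted 10-fold in saline and counted on a Coulter counter, with counts corrected for the dilution. Results are given as percent growth inhibition.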

IGROV-1 = assay: Growth inhibition of human IGROV1 cells at 10 uM after 48 hrs by coulter counter method; settings: IGROV-1, 48 h, read-out: GI; how it was run: as §1
CCRF-CEM = assay: Growth inhibition of human CCRF-CEM cells at 10 uM after 48 hrs by coulter counter method; settings: read-out: GI; how it was run: as §1
T47D = assay: Growth inhibition of human T47D cells at 10 uM after 48 hrs by coulter counter method; settings: read-out: GI; how it was run: as §1
Malme-3M = assay: Growth inhibition of human MALME-3M cells at 10 uM after 48 hrs by coulter counter method; settings: read-out: GI; how it was run: as §1
SNB-75 = assay: Growth inhibition of human SNB75 cells at 10 uM after 48 hrs by coulter counter method; settings: SNB-75, 48 h, read-out: GI; how it was run: as §1
NCI/ADR-RES = assay: Growth inhibition of human NCI/ADR-RES cells at 10 uM after 48 hrs by coulter counter method; settings: read-out: GI; how it was run: as §1
SF-268 = assay: Growth inhibition of human SF268 cells at 10 uM after 48 hrs by coulter counter method; settings: SF-268, 48 h, read-out: GI; how it was run: as §1
LOX IMVI = assay: Growth inhibition of human LOXIMVI cells at 10 uM after 48 hrs by coulter counter method; settings: read-out: GI; how it was run: as §1
A498 = assay: Growth inhibition of human A498 cells at 10 uM after 48 hrs by coulter counter method; settings: A498, 48 h, read-out: GI; how it was run: as §1
NCI-H23 = assay: Growth inhibition of human NCI-H23 cells at 10 uM after 48 hrs by coulter counter method; settings: NCI-H23, 48 h, read-out: GI; how it was run: as §1
MDA-MB-468 = assay: Growth inhibition of human MDA-MB-468 cells at 10 uM after 48 hrs by coulter counter method; settings: MDA-MB-468, 48 h, read-out: GI; how it was run: as §1
MCF7 = assay: Growth inhibition of human MCF7 cells at 10 uM after 48 hrs by coulter counter method; settings: MCF7, 48 h, read-out: GI; how it was run: as §1
CAKI-1 = assay: Growth inhibition of human Caki1 cells at 10 uM after 48 hrs by coulter counter method; settings: CAKI-1, 48 h, read-out: GI; how it was run: as §1
SN12C = assay: Growth inhibition of human SN12C cells at 10 uM after 48 hrs by coulter counter method; settings: read-out: GI; how it was run: as §1
ACHN = assay: Growth inhibition of human ACHN cells at 10 uM after 48 hrs by coulter counter method; settings: read-out: GI; how it was run: as §1
SK-MEL-2 = assay: Growth inhibition of human SK-MEL-2 cells at 10 uM after 48 hrs by coulter counter method; settings: SK-MEL-2, 48 h, read-out: GI; how it was run: as §1
UACC-257 = assay: Growth inhibition of human UACC257 cells at 10 uM after 48 hrs by coulter counter method; settings: UACC-257, 48 h, read-out: GI; how it was run: as §1
MDA-MB-435 = assay: Growth inhibition of human MDA-MB-435 cells at 10 uM after 48 hrs by coulter counter method; settings: MDA-MB-435, 48 h, read-out: GI; how it was run: as §1
K562 = assay: Growth inhibition of human K562 cells at 10 uM after 48 hrs by coulter counter method; settings: K562, 48 h, read-out: GI; how it was run: as §1
SNB-19 = assay: Growth inhibition of human SNB19 cells at 10 uM after 48 hrs by coulter counter method; settings: SNB-19, 48 h, read-out: GI; how it was run: as §1
HCT-15 = assay: Growth inhibition of human HCT15 cells at 10 uM after 48 hrs by coulter counter method; settings: HCT-15, 48 h, read-out: GI; how it was run: as §1
M14 = assay: Growth inhibition of human M14 cells at 10 uM after 48 hrs by coulter counter method; settings: M14, 48 h, read-out: GI; how it was run: as §1
SF-295 = assay: Growth inhibition of human SF295 cells at 10 uM after 48 hrs by coulter counter method; settings: SF-295, 48 h, read-out: GI; how it was run: as §1
TK-10 = assay: Growth inhibition of human TK10 cells at 10 uM after 48 hrs by coulter counter method; settings: TK-10, 48 h, read-out: GI; how it was run: as §1
UACC-62 = assay: Growth inhibition of human UACC62 cells at 10 uM after 48 hrs by coulter counter method; settings: UACC-62, 48 h, read-out: GI; how it was run: as §1
UO-31 = assay: Growth inhibition of human UO31 cells at 10 uM after 48 hrs by coulter counter method; settings: UO-31, 48 h, read-out: GI; how it was run: as §1
SR = assay: Growth inhibition of human SR cells at 10 uM after 48 hrs by coulter counter method; settings: read-out: GI; how it was run: as §1
786-0 = assay: Growth inhibition of human 786-0 cells at 10 uM after 48 hrs by coulter counter method; settings: 786-0, 48 h, read-out: GI; how it was run: as §1
EKVX = assay: Growth inhibition of human EKVX cells at 10 uM after 48 hrs by coulter counter method; settings: read-out: GI; how it was run: as §1
HT-29 = assay: Growth inhibition of human HT-29 cells at 10 uM after 48 hrs by coulter counter method; settings: HT-29, 48 h, read-out: GI; how it was run: as §1
PC-3 = assay: Growth inhibition of human PC3 cells at 10 uM after 48 hrs by coulter counter method; settings: PC-3, 48 h, read-out: GI; how it was run: as §1
A549 = assay: Growth inhibition of human A549 cells at 10 uM after 48 hrs by coulter counter method; settings: A549, 48 h, read-out: GI; how it was run: as §1
HL-60(TB) = assay: Growth inhibition of human HL-60(TB) cells at 10 uM after 48 hrs by coulter counter method; settings: HL-60, 48 h, read-out: GI
How it was run: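 Single-dose screen on the NCI 60-line panel (leukemia subpanel). Compound is dissolved in DMSO and diluted in PBS, with final DMSO below 1%. Duplicate wells hold 6 × 10⁴ cells/ml at 37 °C, 5% CO₂, for 48 h. Cells are counted by Coulter counter after 10-fold saline dilution. Read-out is percent growth versus PBS/DMSO controls, expressed as % growth inhibition.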

SK-MEL-28 = assay: Growth inhibition of human SK-MEL-28 cells at 10 uM after 48 hrs by coulter counter method; settings: SK-MEL-28, 48 h, read-out: GI; how it was run: as §1
NCI-H322M = assay: Growth inhibition of human NCI-H322M cells at 10 uM after 48 hrs by coulter counter method; settings: read-out: GI; how it was run: as §1
NCI-H226 = assay: Growth inhibition of human NCI-H226 cells at 10 uM after 48 hrs by coulter counter method; settings: NCI-H226, 48 h, read-out: GI; how it was run: as §1
OVCAR-8 = assay: Growth inhibition of human OVCAR8 cells at 10 uM after 48 hrs by coulter counter method; settings: OVCAR-8, 48 h, read-out: GI; how it was run: as §1
MOLT-4 = assay: Growth inhibition of human MOLT4 cells at 10 uM after 48 hrs by coulter counter method; settings: MOLT-4, 48 h, read-out: GI; how it was run: as §1
NCI-H522 = assay: Growth inhibition of human NCI-H522 cells at 10 uM after 48 hrs by coulter counter method; settings: NCI-H522, 48 h, read-out: GI; how it was run: as §1
SK-MEL-5 = assay: Growth inhibition of human SK-MEL-5 cells at 10 uM after 48 hrs by coulter counter method; settings: SK-MEL-5, 48 h, read-out: GI; how it was run: as §1
HCT-116 = assay: Growth inhibition of human HCT116 cells at 10 uM after 48 hrs by coulter counter method; settings: HCT-116, 48 h, read-out: GI; how it was run: as §1
KM12 = assay: Growth inhibition of human KM12 cells at 10 uM after 48 hrs by coulter counter method; settings: KM12, 48 h, read-out: GI; how it was run: as §1
U-251 = assay: Growth inhibition of human U251 cells at 10 uM after 48 hrs by coulter counter method; settings: U-251, 48 h, read-out: GI; how it was run: as §1

Measured: inhibition of growth at 10 µM

NC1=CC(N)=NC2SC(c3ccc(Cl)cc3)=NN12 (centres undefined)
26.9%: K562
21.9%: UO-31
17.4%: SK-MEL-28
11.8%: HT-29
14.3%: PC-3
27.5%: SK-MEL-2
13.1%: NCI-H226
< 10%: BT-549 | CCRF-CEM | T47D | Malme-3M | SNB-75 | NCI/ADR-RES | SF-268 | LOX IMVI | A498 | NCI-H23 | MDA-MB-468 | MCF7 | CAKI-1 | SN12C | ACHN | UACC-257 | MDA-MB-435 | SNB-19 | HCT-15 | M14 | SF-295 | TK-10 | UACC-62 | 786-0 | EKVX | A549 | NCI-H322M | OVCAR-8 | SK-MEL-5 | HCT-116 | KM12 | U-251
20.6%: MOLT-4
34.1%: HL-60(TB)
22.3%: IGROV-1
19.9%: SR | NCI-H522
